Results from ChEMBL document CHEMBL2321820, “Discovery of HSD-621 as a Potential Agent for the Treatment of Type 2 Diabetes” (ACS Med Chem Lett, 2013).
pIC50: −log10 of the molar value.

Experiments:
Mus musculus [1] = test: Ex vivo inhibition of 11beta-HSD1 in C57B16 mouse epididymal fat assessed as conversion of [3H]-cortisone to [3H]-cortisol at 10 mg/kg, po after 5 hrs by HPLC analysis relative to vehicle-treated control; assay type: functional
How it was run: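 Mice were dosed orally at 10 mg/kg. Epididymal fat was collected 5 h after dosing for the ex vivo readout.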

[2] = Half life in mouse liver microsomes; assay type: ADME, Microsome
[3] = Half life in human liver microsomes; assay type: ADME, Microsome
[4] = biological target: T1, 11-beta-hydroxysteroid dehydrogenase 1 (Mus musculus, UniProt P50172); test: Inhibition of mouse 11beta-HSD1 expressed in CHO cells […] incubated for 30 mins prior to substrate addition measured after 120 mins by chemiluminescence assay; assay type: cell-based
T1 sequence (P50172 whole entry): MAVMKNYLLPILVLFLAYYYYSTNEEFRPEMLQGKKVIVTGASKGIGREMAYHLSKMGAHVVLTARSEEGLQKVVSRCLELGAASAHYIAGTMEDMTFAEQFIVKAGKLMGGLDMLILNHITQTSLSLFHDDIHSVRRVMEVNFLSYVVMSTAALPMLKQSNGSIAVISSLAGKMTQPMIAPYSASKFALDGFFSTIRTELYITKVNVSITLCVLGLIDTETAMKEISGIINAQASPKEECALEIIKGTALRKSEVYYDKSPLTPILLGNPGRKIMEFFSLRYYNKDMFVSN
How it was run: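 Cell-based assay run in duplicate. Compounds were tested as 11-point 2-fold dilutions, and IC50 was derived. Lower assay threshold was 10 nM.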

[5] = biological target: 11-beta-hydroxysteroid dehydrogenase 1 (Homo sapiens, UniProt P28845); test: Inhibition of human 11beta-HSD1 expressed in CHO cells using cortisone as substrate incubated for 30 mins prior to substrate addition measured after 120 mins by chemiluminescence assay
11-beta-hydroxysteroid dehydrogenase 1 (Homo sapiens, UniProt P28845), sequence (P28845 whole entry): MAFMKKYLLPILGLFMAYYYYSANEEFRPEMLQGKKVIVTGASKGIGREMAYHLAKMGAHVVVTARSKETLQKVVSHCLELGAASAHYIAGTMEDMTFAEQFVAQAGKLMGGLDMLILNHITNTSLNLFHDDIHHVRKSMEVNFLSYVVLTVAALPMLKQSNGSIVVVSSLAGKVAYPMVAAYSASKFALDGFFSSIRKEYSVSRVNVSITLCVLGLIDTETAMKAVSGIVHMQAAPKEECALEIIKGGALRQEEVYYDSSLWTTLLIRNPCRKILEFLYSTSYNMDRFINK

[6] = biological target: T1, 11-beta-hydroxysteroid dehydrogenase 1; test: Inhibition of mouse 11beta-HSD1 expressed in CHO cells […] incubated for 30 mins prior to substrate addition measured after 120 mins by chemiluminescence assay in presence of 10% human serum; assay type: cell-based
How it was run: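 Cell-based assay with 10% (v/v) human serum in the culture medium. Run in duplicate, with 11-point 2-fold dilutions giving the IC50. Lower threshold was 10 nM.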

Cytochrome P450 2C9 = Cytochrome P450 2C9 (Homo sapiens, UniProt P11712); test: Inhibition of CYP2C9 (unknown origin); assay type: ADME
Cytochrome P450 2C9, sequence (P11712 whole entry): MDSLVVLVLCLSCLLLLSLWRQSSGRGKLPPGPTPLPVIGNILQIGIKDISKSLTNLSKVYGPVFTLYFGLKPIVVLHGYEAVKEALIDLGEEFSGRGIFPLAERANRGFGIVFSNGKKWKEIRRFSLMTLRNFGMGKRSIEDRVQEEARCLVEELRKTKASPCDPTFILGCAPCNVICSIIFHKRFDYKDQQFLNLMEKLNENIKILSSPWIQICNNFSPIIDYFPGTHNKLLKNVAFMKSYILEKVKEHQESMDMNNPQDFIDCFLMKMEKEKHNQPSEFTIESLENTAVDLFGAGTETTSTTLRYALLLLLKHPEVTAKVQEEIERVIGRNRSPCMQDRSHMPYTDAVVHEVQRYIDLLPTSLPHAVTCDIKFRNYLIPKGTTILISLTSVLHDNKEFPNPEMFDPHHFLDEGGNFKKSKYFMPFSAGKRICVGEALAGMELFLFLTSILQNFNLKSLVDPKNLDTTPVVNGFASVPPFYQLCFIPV

Mus musculus [7] = species: Mus musculus; test: Toxicity in C57B6 DIO mouse assessed as body weight gain at after 31 days; settings: in vivo, po, 744 h
[8] = Volume of distribution at steady state in C57B6 mouse at 2 mg/kg, iv; assay type: ADME, organism-based; parameters: dose 2 mg/kg, route intravenous; settings: in vivo, read-out: Vdss
How it was run: (§1)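 Male C57B6 mice. IV dose of 2 mg/kg in 50% DMSO/50% PEG200. Oral dose of 10 mg/kg in 2% Tween/0.5% methyl cellulose in water. Values are PK parameters from the iv and po arms.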

[9] = Half life in C57B6 mouse at 10 mg/kg, po; assay type: ADME, organism-based; parameters: dose 10 mg/kg, route oral; settings: in vivo; how it was run: as §1
[10] = Cmax in C57B6 mouse at 10 mg/kg, po; assay type: ADME, organism-based; parameters: dose 10 mg/kg, route oral; settings: in vivo; how it was run: as §1
[11] = Half life in C57B6 mouse at 2 mg/kg, iv; assay type: ADME, organism-based; parameters: dose 2 mg/kg, route intravenous; settings: in vivo; how it was run: as §1
[12] = biological target: T2, 11-beta-hydroxysteroid dehydrogenase type 2 (Homo sapiens, UniProt P80365); test: Inhibition of human 11beta-HSD2 expressed in CHO cells using […] as substrate incubated for 30 mins prior to substrate addition measured after 120 mins by scintillation counting analysis; assay type: cell-based
T2 sequence (P80365 whole entry): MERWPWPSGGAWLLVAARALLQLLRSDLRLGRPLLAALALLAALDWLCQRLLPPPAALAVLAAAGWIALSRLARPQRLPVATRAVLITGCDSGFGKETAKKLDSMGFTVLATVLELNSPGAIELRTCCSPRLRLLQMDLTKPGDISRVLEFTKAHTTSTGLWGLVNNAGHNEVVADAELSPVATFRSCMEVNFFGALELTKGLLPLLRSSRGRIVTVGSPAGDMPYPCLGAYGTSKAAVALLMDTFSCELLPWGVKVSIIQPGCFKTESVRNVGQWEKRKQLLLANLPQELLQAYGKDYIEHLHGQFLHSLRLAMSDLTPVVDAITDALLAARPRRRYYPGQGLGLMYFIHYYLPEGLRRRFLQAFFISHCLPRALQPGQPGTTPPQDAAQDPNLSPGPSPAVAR

[13] = AUC in C57B6 mouse at 2 mg/kg, iv; assay type: ADME, organism-based; parameters: dose 2 mg/kg, route intravenous; settings: plasma; how it was run: as §1
[14] = Clearance in C57B6 mouse at 2 mg/kg, iv; assay type: ADME, organism-based; parameters: dose 2 mg/kg, route intravenous; settings: in vivo; how it was run: as §1
[15] = AUC in C57B6 mouse at 10 mg/kg, po; assay type: ADME, organism-based; parameters: dose 10 mg/kg, route oral; settings: plasma; how it was run: as §1
[16] = Tmax in C57B6 mouse at 10 mg/kg, po; assay type: ADME, organism-based; parameters: dose 10 mg/kg, route oral; settings: in vivo; how it was run: as §1
[17] = Oral bioavailability in C57B6 mouse at 10 mg/kg; assay type: ADME, organism-based; settings: in vivo; how it was run: as §1

SMILES	half-life [2] [min]	half-life [3] [min]	pIC50 [4]	pIC50 [5]	pIC50 [6]	inhibition in vivo at 10 mg/kg (Mus musculus [1]) [%]	further results
C[C@@H]1CN(c2ccc(F)cc2C(F)(F)F)CCN1S(=O)(=O)c1ncc([C@@](O)(C(N)=O)C(F)(F)F)s1	18	21				83	
C[C@@H]1CN(c2ccc(F)cc2C(F)(F)F)CCN1S(=O)(=O)c1cccc([C@](O)(C(N)=O)C(F)(F)F)c1	< 2	< 2	8.00	7.29	8.00	38	
C[C@@H]1CN(c2ccc(F)cc2C(F)(F)F)CCN1S(=O)(=O)c1ccc(C(C)(O)C(F)(F)F)s1 (some centres not stated)	17	> 30	8.00	7.82	8.00	44	
CN(CCOc1ccc(CC2SC(=O)NC2=O)cc1)c1ccccn1 (configuration not stated) [ROSIGLITAZONE]							Activity (Mus musculus [7]): Non-toxic
C[C@@H]1CN(c2ccc(F)cc2C(F)(F)F)CCN1S(=O)(=O)c1ccc([C@](C)(O)C(F)(F)F)s1	> 30	> 30	8.00	8.00	8.00	5	
C[C@@H]1CN(c2ccc(F)cc2C(F)(F)F)CCN1S(=O)(=O)c1cccc([C@@](O)(C(N)=O)C(F)(F)F)c1	30	18	8.00	7.64	8.00	82	Vd [8]: 1.8 L/kg; half-life [9]: 168 min; Cmax [10]: 1.55 µg/mL; half-life [11]: 252 min; pIC50 [12]: < 4.00; AUC [13]: 6.13 µg·h/mL; clearance [14]: 0.324 L/h/kg; AUC [15]: 14 µg·h/mL; Tmax [16]: 120 min; bioavailability [17]: 46%
C[C@@H]1CN(c2ccc(F)cc2C(F)(F)F)CCN1S(=O)(=O)c1ccc([C@@](O)(C(N)=O)C(F)(F)F)cc1	30	10	7.40		7.32	< 10	
C[C@@H]1CN(c2ccc(F)cc2C(F)(F)F)CCN1S(=O)(=O)c1ccc([C@@](C)(O)C(F)(F)F)s1	17	> 30	8.00	7.77	8.00	80	Vd [8]: 5.8 L/kg; Cmax [10]: 0.449 µg/mL; half-life [11]: 570 min; pIC50 [12]: < 4.00; AUC [13]: 3.59 µg·h/mL; clearance [14]: 0.54 L/h/kg; AUC [15]: 3.4 µg·h/mL; Tmax [16]: 30 min; bioavailability [17]: 19%
C[C@@H]1CN(c2ccc(F)cc2C(F)(F)F)CCN1S(=O)(=O)c1ncc([C@](O)(C(N)=O)C(F)(F)F)s1	> 30	19				17	
C[C@@H]1CN(c2ccc(F)cc2C(F)(F)F)CCN1S(=O)(=O)c1ccc([C@](O)(C(N)=O)C(F)(F)F)s1	18	18	8.00	6.84	8.00	50	

The next lines start with results.

half-life [2] [min]	half-life [3] [min]	pIC50 [4]	pIC50 [5]	pIC50 [6]	SMILES	inhibition in vivo at 10 mg/kg (Mus musculus [1]) [%]	further results
17	10				C[C@@H]1CN(c2ccc(C(N)=O)cc2C(F)(F)F)CCN1S(=O)(=O)c1ccc([C@](C)(O)C(F)(F)F)s1	86	inhibition (INH) (Cytochrome P450 2C9): Active
26					C[C@@H]1CN(c2ccc(F)cc2C(F)(F)F)CCN1S(=O)(=O)c1ccc(C(O)(c2nnc[nH]2)C(F)(F)F)s1 (some centres not stated)	57	
30	27	7.70		7.39	C[C@@H]1CN(c2ccc(F)cc2C(F)(F)F)CCN1S(=O)(=O)c1ccc([C@](O)(C(N)=O)C(F)(F)F)cc1	< 10	
17	17				C[C@@H]1CN(c2ccc(C(N)=O)cc2C(F)(F)F)CCN1S(=O)(=O)c1ccc([C@@](C)(O)C(F)(F)F)s1	87	inhibition (INH) (Cytochrome P450 2C9): Active
23	10	6.78		5.86	C[C@@H]1CN(c2ccc(F)cc2C(F)(F)F)CCN1S(=O)(=O)c1nc(C(C)(O)C(F)(F)F)n(C)n1 (some centres not stated)	38	
30	10	7.11		7.74	C[C@@H]1CN(c2ccc(F)cc2C(F)(F)F)CCN1S(=O)(=O)c1cn(C)c(C(C)(O)C(F)(F)F)n1 (some centres not stated)	33	
